According to ChEMBL document CHEMBL5724801, “EUbOPEN Chemogenomics Library - Multiplex” (2024):
Where “and” joins values, the source holds several entries; their conditions need not be identical. Equal values may be shown once.

Assays:
HEK-293T = test: Multiplex assay against HEK293T; format: toxicity, cell-based; details: human
Outline: (§1)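 Cells stained live at seeding with Hoechst33342, BioTracker Green Microtubule Cytoskeleton Dye, MitoTracker Red and Annexin V Alexa Fluor 680 were imaged on a CQ1 microscope at 37°C and 5% CO2 after compound addition. Their classification by CellPathfinder machine-learning gating ran from Hoechst high-intensity objects versus normal cells, to healthy, pyknosed or fragmented nuclei among normal cells, to mitotic or apoptotic among pyknosed cells. Tubulin, mitochondrial-mass and membrane-permeability phenotypes are per cents of healthy-nucleus cells.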

Fibroblast = test: Multiplex assay against human fibroblast; format: toxicity, cell-based; outline: as §1
[1] = 12 h, 1 µM, compound concentration 1 uM
[2] = 12 h, 10 µM, compound concentration 10 uM
[3] = 24 h, 1 µM, compound concentration 1 uM
[4] = 24 h, 10 µM, compound concentration 10 uM
[5] = 48 h, 1 µM, compound concentration 1 uM
[6] = 48 h, 10 µM, compound concentration 10 uM

CC(C)COc1ccc(CNC(=O)N(Cc2ccc(F)cc2)C2CCN(C)CC2)cc1 [PIMAVANSERIN]
Population Apoptotic (%) (HEK-293T; [1]): 39% and 54% | Population Fragmented Nuclei (%) (HEK-293T; [1]): 5% and 7% | Population Healthy Nuclei (%) (HEK-293T; [1]): 82% and 74% | Population Hoechst High Intensity Objects (%) (HEK-293T; [1]): 6% and 11% | Population Membrane Permeable-Phenotype (%) (HEK-293T; [1]): 0% | Population Mitochondria Different-Phenotype (%) (HEK-293T; [1]): 50% and 68% | Population Mitotic Cells (%) (HEK-293T; [1]): 60% and 46% | Population Normal (%) (HEK-293T; [1]): 93% and 88% | Population Pyknosed Nuclei (%) (HEK-293T; [1]): 11% and 18% | Population Tubulin-Different-Phenotype (%) (HEK-293T; [1]): 49% and 35% | Total Cell Count (HEK-293T; [1]): 430 and 311 | Population Apoptotic (%) (HEK-293T; [2]): 62% and 79% | Population Fragmented Nuclei (%) (HEK-293T; [2]): 10% and 7% | Population Healthy Nuclei (%) (HEK-293T; [2]): 60% and 64% | Population Hoechst High Intensity Objects (%) (HEK-293T; [2]): 19% and 25% | Population Membrane Permeable-Phenotype (%) (HEK-293T; [2]): 0% | Population Mitochondria Different-Phenotype (%) (HEK-293T; [2]): 89% and 87% | Population Mitotic Cells (%) (HEK-293T; [2]): 37% and 20% | Population Normal (%) (HEK-293T; [2]): 80% and 74% | Population Pyknosed Nuclei (%) (HEK-293T; [2]): 28% and 27% | Population Tubulin-Different-Phenotype (%) (HEK-293T; [2]): 81% and 66% | Total Cell Count (HEK-293T; [2]): 285 and 237 | Population Apoptotic (%) (HEK-293T; [3]): 33% and 48% | Population Fragmented Nuclei (%) (HEK-293T; [3]): 9% and 4% | Population Healthy Nuclei (%) (HEK-293T; [3]): 77% and 82% | Population Hoechst High Intensity Objects (%) (HEK-293T; [3]): 6% and 8% | Population Membrane Permeable-Phenotype (%) (HEK-293T; [3]): 2% and 0% | Population Mitochondria Different-Phenotype (%) (HEK-293T; [3]): 42% and 55% | Population Mitotic Cells (%) (HEK-293T; [3]): 66% and 51% | Population Normal (%) (HEK-293T; [3]): 93% and 91% | Population Pyknosed Nuclei (%) (HEK-293T; [3]): 13% and 12% | Population Tubulin-Different-Phenotype (%) (HEK-293T; [3]): 40% and 30% | Total Cell Count (HEK-293T; [3]): 553 and 394 | Population Apoptotic (%) (HEK-293T; [4]): 81% and 84% | Population Fragmented Nuclei (%) (HEK-293T; [4]): 10% and 12% | Population Healthy Nuclei (%) (HEK-293T; [4]): 57% and 54% | Population Hoechst High Intensity Objects (%) (HEK-293T; [4]): 27% and 34% | Population Membrane Permeable-Phenotype (%) (HEK-293T; [4]): 0% | Population Mitochondria Different-Phenotype (%) (HEK-293T; [4]): 94% and 100% | Population Mitotic Cells (%) (HEK-293T; [4]): 18% and 15% | Population Normal (%) (HEK-293T; [4]): 72% and 65% | Population Pyknosed Nuclei (%) (HEK-293T; [4]): 31% and 32% | Population Tubulin-Different-Phenotype (%) (HEK-293T; [4]): 77% and 69% | Total Cell Count (HEK-293T; [4]): 285 and 215 | Population Apoptotic (%) (HEK-293T; [5]): 27% and 48% | Population Fragmented Nuclei (%) (HEK-293T; [5]): 13% and 9% | Population Healthy Nuclei (%) (HEK-293T; [5]): 77% and 84% | Population Hoechst High Intensity Objects (%) (HEK-293T; [5]): 5% | Population Membrane Permeable-Phenotype (%) (HEK-293T; [5]): 1% and 0% | Population Mitochondria Different-Phenotype (%) (HEK-293T; [5]): 31% and 33% | Population Mitotic Cells (%) (HEK-293T; [5]): 72% and 51% | Population Normal (%) (HEK-293T; [5]): 94% | Population Pyknosed Nuclei (%) (HEK-293T; [5]): 8% and 6% | Population Tubulin-Different-Phenotype (%) (HEK-293T; [5]): 33% and 21% | Total Cell Count (HEK-293T; [5]): 869 and 601 | Population Apoptotic (%) (HEK-293T; [6]): 75% and 61% | Population Fragmented Nuclei (%) (HEK-293T; [6]): 29% and 31% | Population Healthy Nuclei (%) (HEK-293T; [6]): 30% | Population Hoechst High Intensity Objects (%) (HEK-293T; [6]): 52% and 60% | Population Membrane Permeable-Phenotype (%) (HEK-293T; [6]): 0% | Population Mitochondria Different-Phenotype (%) (HEK-293T; [6]): 88% and 92% | Population Mitotic Cells (%) (HEK-293T; [6]): 24% and 38% | Population Normal (%) (HEK-293T; [6]): 47% and 40% | Population Pyknosed Nuclei (%) (HEK-293T; [6]): 40% and 37% | Population Tubulin-Different-Phenotype (%) (HEK-293T; [6]): 58% and 64% | Total Cell Count (HEK-293T; [6]): 235 and 205 | Population Apoptotic (%) (Fibroblast; [1]): 65% and 61% | Population Fragmented Nuclei (%) (Fibroblast; [1]): 24% and 40% | Population Healthy Nuclei (%) (Fibroblast; [1]): 62% and 42% | Population Hoechst High Intensity Objects (%) (Fibroblast; [1]): 0% and 1% | Population Membrane Permeable-Phenotype (%) (Fibroblast; [1]): 0% and 7% | Population Mitochondria Different-Phenotype (%) (Fibroblast; [1]): 12% and 4% | Population Mitotic Cells (%) (Fibroblast; [1]): 34% and 38% | Population Normal (%) (Fibroblast; [1]): 100% and 98% | Population Pyknosed Nuclei (%) (Fibroblast; [1]): 12% and 16% | Population Tubulin-Different-Phenotype (%) (Fibroblast; [1]): 35% and 82% | Total Cell Count (Fibroblast; [1]): 179 and 160 | Population Apoptotic (%) (Fibroblast; [2]): 56% and 51% | Population Fragmented Nuclei (%) (Fibroblast; [2]): 18% and 31% | Population Healthy Nuclei (%) (Fibroblast; [2]): 65% and 42% | Population Hoechst High Intensity Objects (%) (Fibroblast; [2]): 1% and 4% | Population Membrane Permeable-Phenotype (%) (Fibroblast; [2]): 0% and 2% | Population Mitochondria Different-Phenotype (%) (Fibroblast; [2]): 42% and 32% | Population Mitotic Cells (%) (Fibroblast; [2]): 43% and 48% | Population Normal (%) (Fibroblast; [2]): 98% and 95% | Population Pyknosed Nuclei (%) (Fibroblast; [2]): 16% and 26% | Population Tubulin-Different-Phenotype (%) (Fibroblast; [2]): 93% and 81% | Total Cell Count (Fibroblast; [2]): 185 | Population Apoptotic (%) (Fibroblast; [3]): 60% and 52% | Population Fragmented Nuclei (%) (Fibroblast; [3]): 21% and 39% | Population Healthy Nuclei (%) (Fibroblast; [3]): 65% and 46% | Population Hoechst High Intensity Objects (%) (Fibroblast; [3]): 2% | Population Membrane Permeable-Phenotype (%) (Fibroblast; [3]): 1% and 4% | Population Mitochondria Different-Phenotype (%) (Fibroblast; [3]): 5% and 9% | Population Mitotic Cells (%) (Fibroblast; [3]): 39% and 47% | Population Normal (%) (Fibroblast; [3]): 97% | Population Pyknosed Nuclei (%) (Fibroblast; [3]): 12% and 13% | Population Tubulin-Different-Phenotype (%) (Fibroblast; [3]): 47% and 76%
